Only a selection was taken, and hits are over-represented in it overall.
RORa inhibitor: inhibitors of human nuclear receptor RORA; inhibition, % at 10 µM; AID 561; hit rate 0.43% among 65,000; P35398; CHO-K1 Gal4-RORA LBD luciferase reporter, luminescence;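 active = inhibition above the mean of all tested compounds plus 3 SD, cut at about 52% in these data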;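 note: 0% = RORA-transfected cells with DMSO and 100% = mock-transfected cells lacking RORA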
Target sequence (P35398 whole entry, looked up, the tested form may be a part): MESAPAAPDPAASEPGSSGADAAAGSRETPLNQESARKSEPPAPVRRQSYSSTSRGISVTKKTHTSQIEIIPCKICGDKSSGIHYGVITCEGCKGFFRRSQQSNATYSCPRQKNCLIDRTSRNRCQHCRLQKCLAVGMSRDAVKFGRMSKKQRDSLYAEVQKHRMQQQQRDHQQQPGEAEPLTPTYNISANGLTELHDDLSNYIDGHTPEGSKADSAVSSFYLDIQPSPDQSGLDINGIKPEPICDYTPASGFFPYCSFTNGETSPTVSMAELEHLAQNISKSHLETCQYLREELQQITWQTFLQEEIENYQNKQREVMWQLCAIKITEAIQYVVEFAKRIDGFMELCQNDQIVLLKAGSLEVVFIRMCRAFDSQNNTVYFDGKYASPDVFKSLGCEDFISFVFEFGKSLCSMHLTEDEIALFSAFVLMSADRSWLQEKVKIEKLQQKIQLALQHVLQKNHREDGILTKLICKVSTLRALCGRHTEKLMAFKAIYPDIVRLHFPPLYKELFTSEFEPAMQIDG
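Test system: CHO-K1 cells with Gal4-hRORA LBD fusion and pG5-luc reporter / Compound: single concentration per compound, 10 µM final / Schedule: 20 h compound treatment, 37 °C / Signal: luminescence from basal luciferase reporter expression / Read-out: % inhibition / Control set: mock-transfected cells as 100%, +RORA DMSO cells as 0% / Replicates: tested once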
An asterisk follows results filed as active.

SMILES | RORa inhibitor
CCOC(=O)C1=C(C)NC(=O)NC1c1ccc(NC(C)=O)cc1 (configuration not stated) | -3
CCOc1ccccc1C1CC(=O)Nc2cc(OC)c(OC)c(OC)c21 (configuration not stated) | 6
O=C(O)c1cccc(COc2ccccc2Cl)c1 | 92*
Cc1ccc(NCc2nnc(SCC(=O)N3CCCc4ccccc43)o2)c(C)c1 | 7
C=C(C)C(C)(C#CCN1CCCC1)OC(C)=O (configuration not stated) | 10
CCOc1ccc(-n2nnc3c(=O)n(CC(=O)c4ccccc4)cnc32)cc1 | 12
Cc1nnc2c3cnn(-c4ccc(Cl)cc4)c3ncn12 | -65
Cc1ccc(C2=Nc3ccccc3NC(C)(c3ccc(C)o3)C2)o1 (configuration not stated) | -53
O=S(=O)(NCC(c1cccnc1)N1CCN(Cc2ccccc2)CC1)c1ccccc1 (configuration not stated) | -4
Cc1cccc(NC(=O)CSc2nnc(-c3cc(C)n(-c4ccccc4)c3C)o2)c1C | 63*
COC(=O)c1c(NC(=O)CC2SCC(C(=O)OC)NC2=O)sc2c1CCCC2 (configuration not stated) | -52
COC(=O)c1ccc(CSc2nc3c(c(=O)n2-c2ccc(Br)cc2)SCC3)o1 | -5
O=C(c1n[nH]c2ccccc12)N1CCN(S(=O)(=O)c2ccc3ccccc3c2)CC1 | 5
CCCN(CCC)S(=O)(=O)c1ccc(C(=O)Nc2nnc(-c3cccc(OC)c3)o2)cc1 | -18
Cc1c(C(=O)Nc2ccccc2)sc2nc(-c3ccccc3)cn12 | -58
COC(=O)Cc1cnc(NC(=O)C2C3CCC(C3)C2C(=O)O)s1 (configuration not stated) | -12
Cc1cc(C)nc(SCC(=O)Nc2ccc(N3CCOCC3)c(Cl)c2)n1 | 53*
COc1ccc(NS(=O)(=O)c2cc(C(=O)O)ccc2C)cc1 | -4
NC(=O)C1CCN(C(=O)CSCc2ccccc2Cl)CC1 | -16
O=C(CSc1nccc2ccccc12)N1CCN(Cc2ccc3c(c2)OCO3)CC1 | 4
Cc1cc(-n2c(C)cc(C(=O)CSc3ncnc4ccccc34)c2C)no1 | 64*
c1ccc(Cn2c(-c3ccco3)nc3nc4ccccc4nc32)cc1 | -75
CCOc1ccc(CCNC(=O)C(O)c2ccccc2)cc1 (configuration not stated) | 3
COc1cc2c(cc1OC)C(=NCCC(=O)O)NC(C)(C)C2 | 3
O=C1c2ccccc2C(=O)C1c1ccc2ccccc2n1 | 70*
SMILES | RORa inhibitor
O=C(Nc1nnc(C(F)(F)F)s1)c1cccnc1 | -66
c1c2c(cc3sc(N4CCOCC4)nc13)OCCO2 | 69*
COC(=O)[C@@H](NC(=O)NC1CCCc2ccccc21)C(C)C (some centres not stated) | 27
CCOc1nc(-c2ccccc2)ccc1-c1noc(COC)n1 | -3
CC(C)(C)c1ccc(OCc2nc(-c3ccccn3)no2)c(Br)c1 | -67
CCc1c(C)nc2ncnn2c1NCCc1ccc(OC)cc1 | 75*
CCOc1cccc(-c2nnc3n2N=C(c2cc(OC)ccc2OC)CS3)c1 | -61
CC1(C)CC(=O)c2cnc(NC(=O)c3ccco3)nc2C1 | -2
CC1(C)NC(=O)N(CC(O)COc2ccc(N3C(=O)c4ccccc4C3=O)cc2)C1=O (configuration not stated) | -17
Cc1ccccc1Cc1c(C)nc2ncnn2c1C | 5
CNC(=O)CCc1nc(-c2ccc(C(C)(C)C)cc2)no1 | 89*
CC(=O)CC(C)=NCCN=C(C)CC(C)=O | 18
COc1ccccc1CCC(=O)Nc1nc2ccccc2[nH]1 | -19
CCCNc1nc2c(c(=O)n(C)c(=O)n2C)n1Cc1cccc(C)c1 | 55*
CCCCOc1ncnc2c1[nH]c1ccc(F)cc12 | 70*
Cc1cccc(NC(=O)c2cnc3n(c2=O)CCS3)c1 | -76
CC(=O)Nc1ccc(S(=O)(=O)NCCNC(=O)c2ccccc2F)cc1 | 4
O=C(Nc1ccon1)c1cccc(C(F)(F)F)c1 | 17
Cn1c(=O)c2c3c(sc2n2c(SCC(=O)c4ccc(Cl)cc4)nnc12)COC(C)(C)C3 | 7
COc1cc(C(C)=O)ccc1OCC(=O)c1cc(C)n(C2CC2)c1C | 19
CC1CCc2cc(F)cc3c(O)c(C(=O)Nc4cnccn4)c(=O)n1c23 (configuration not stated) | 20
CC(C)(C)c1ccc(-c2noc(CCC(N)=O)n2)cc1 | 88*
COc1ccc(-c2noc(-c3ccccc3Cl)n2)cc1OC | -82
Cc1nc2cc(NC(=O)NCCC3=CCCCC3)ccc2o1 | -73
CN1CCN(C(=O)c2ccc(COc3ccc(Cl)cc3Cl)cc2)CC1 | -4
COc1ccccc1N1CCN(c2ncnc3c2oc2ccccc23)CC1 | -56
COc1ccc(S(=O)(=O)Cc2ccc(C(=O)NCc3ccc(F)cc3)o2)cc1 | -14
O=C(Nc1ccc2c(c1)OCO2)c1cc(C2CC2)on1 | -60
CN(C)C(=O)CCc1nc(-c2ccc(C(C)(C)C)cc2)no1 | 82*
O=S(=O)(c1ccc(NC2CCCCC2)cc1)N1CCOCC1 | 12
